Reference: the RNAGym collection of RNA variant scans (doi:10.1126/science.aae0568)
Variants at the floor of the assay were thinned out.

B1: tRNA (parent)
chain: GUUCCGUUGGCGUAAUGGUAACGCGUCUCCCUCCUAAGGAGAAGACUGCGGGUUCGAGUCCCGUACGGAACG

Variants of: B1
Test: yeast fitness relative to wild type (ratio to wild type); higher = fitter; tRNA-Arg(CCU), competitive growth, 37 C, YPD
In short: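 Gene amplicons from the start population and from each of six end populations were read by 100-nucleotide paired-end sequencing. Those end populations came from pooled Saccharomyces cerevisiae strains carrying tRNA-Arg(CCU) gene variants at the native locus, competed in YPD at 37°C for 24 hours. Fitness relative to wild type was worked out from changes in genotype frequencies. Genotypes needed ≥ 100 starting reads, and estimates < 0.5 were set to 0.5.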

Q: With U2C G10A C46G G50A as the variant, how does the yeast fitness read?
A: ≤ 0.5

Q: With U2C G10C A14U G38C as the variant, how does the yeast fitness read?
A: ≤ 0.5

Q: For U2C G17C G23C G25C U35A A42U A70G, which yeast fitness is on record?
A: ≤ 0.5

Q: Which yeast fitness does the source give for U2C U32C here?
A: 0.973

Q: For U2C C49G, which yeast fitness is on record?
A: 0.798

Q: Which yeast fitness does the source give for U2C G10A here?
A: 0.803

Q: With U2C U8C G23C C31G C33U A42G G52C G58C as the variant, how does the yeast fitness read?
A: ≤ 0.5

Q: With U2C G17A A37C A65G as the variant, how does the yeast fitness read?
A: 0.539

Q: For U2C G18C C30U C61G, which yeast fitness is on record?
A: ≤ 0.5

Q: For U2C C34U A65U, which yeast fitness is on record?
A: 0.6

Q: With U2G A21G A57C as the variant, how does the yeast fitness read?
A: ≤ 0.5

Q: Which yeast fitness does the source give for U2C G38A U47A C55G C61U here?
A: ≤ 0.5

Q: Which yeast fitness does the source give for U2C U28C C34U U64A A65U here?
A: 0.735

Q: Which yeast fitness does the source give for U2C G9C here?
A: 0.722

Q: For U2G A15G G17A C29G A40U C61U C66U, which yeast fitness is on record?
A: ≤ 0.5

Q: With U2G A20U U32A C46G as the variant, how does the yeast fitness read?
A: ≤ 0.5

Q: Which yeast fitness does the source give for U2C C24G C30U C62U here?
A: ≤ 0.5

Q: With U2G A21G as the variant, how does the yeast fitness read?
A: 0.917

Q: With U2C C27G U28A A43U as the variant, how does the yeast fitness read?
A: 0.629

Q: For U2C U19C A37G, which yeast fitness is on record?
A: ≤ 0.5

Q: For U2C C27A C62A, which yeast fitness is on record?
A: 0.641

Q: For U2G A20U A43U, which yeast fitness is on record?
A: 0.594

Q: For U2C C66A A69C, which yeast fitness is on record?
A: ≤ 0.5

Q: Which yeast fitness does the source give for U2C G48A A69C here?
A: 0.705

Q: Which yeast fitness does the source give for U2C C30G C31G C46G U54A here?
A: ≤ 0.5

Q: For U2C U28A A70G, which yeast fitness is on record?
A: ≤ 0.5

Q: With U2C C31U A57U as the variant, how does the yeast fitness read?
A: 0.535

Q: For U2C C30G C33A A65C, which yeast fitness is on record?
A: ≤ 0.5

Q: For U2C G23C C27G A45G G52A C66A, which yeast fitness is on record?
A: 0.534

Q: Which yeast fitness does the source give for U2C U32C U35A G56A here?
A: ≤ 0.5

Q: Which yeast fitness does the source give for U2C U26G G38C here?
A: ≤ 0.5

Q: For U2C U8C C34A A42C C49A, which yeast fitness is on record?
A: ≤ 0.5

Q: With U2C G48A G67A as the variant, how does the yeast fitness read?
A: 0.633

Q: Which yeast fitness does the source give for U2G A15G G17A here?
A: ≤ 0.5

Q: For U2C C22A C29A G51C, which yeast fitness is on record?
A: 0.596

Q: For U2G A21C C46G C49G, which yeast fitness is on record?
A: ≤ 0.5

Q: For U2C G25C, which yeast fitness is on record?
A: 0.953

Q: With U2C G25A as the variant, how does the yeast fitness read?
A: 0.943

Q: For U2C G6A, which yeast fitness is on record?
A: 0.998

Q: For U2C U19C A45C C55U, which yeast fitness is on record?
A: ≤ 0.5

Q: For U2C C62U G68C A69G, which yeast fitness is on record?
A: ≤ 0.5

Q: Which yeast fitness does the source give for U2G A14U A20G C33G C61U A70C here?
A: ≤ 0.5

Q: Which yeast fitness does the source give for U2C C55G here?
A: 0.583

Q: Which yeast fitness does the source give for U2C U8C A42C here?
A: 0.676

Q: For U2C G12A A15G, which yeast fitness is on record?
A: ≤ 0.5

Q: For U2C C27A, which yeast fitness is on record?
A: 0.749

Q: For U2C U16C A36G C55U, which yeast fitness is on record?
A: ≤ 0.5

Q: Which yeast fitness does the source give for U2C U16C A36G here?
A: ≤ 0.5

Q: With U2C U35A G56A as the variant, how does the yeast fitness read?
A: 0.576

Q: With U2C G51A A69U as the variant, how does the yeast fitness read?
A: ≤ 0.5

Q: With U2C U16G G51A as the variant, how does the yeast fitness read?
A: 0.588

Q: For U2C C22A, which yeast fitness is on record?
A: 0.927

Q: Which yeast fitness does the source give for U2C U3C C34U A65G here?
A: ≤ 0.5

Q: With U2C U13C C27A G58C G63C as the variant, how does the yeast fitness read?
A: ≤ 0.5

Q: For U2C G10A C34G C46U G48C U54G, which yeast fitness is on record?
A: ≤ 0.5

Q: Which yeast fitness does the source give for U2C U28A U54C here?
A: 0.543

Q: Which yeast fitness does the source give for U2C U32A C46U here?
A: 0.603

Q: Which yeast fitness does the source give for U2C C60A here?
A: 0.66

Q: Which yeast fitness does the source give for U2G A21C C22G A45G G51A here?
A: 0.697

Q: For U2G A15U C62G, which yeast fitness is on record?
A: ≤ 0.5

Q: For U2C C24U C60A, which yeast fitness is on record?
A: ≤ 0.5

Q: For U2C G18C G25C C30A G63C, which yeast fitness is on record?
A: ≤ 0.5

Q: For U2G A20G, which yeast fitness is on record?
A: 0.901

Q: Which yeast fitness does the source give for U2C U32C A40C G48A here?
A: 0.551

Q: For U2C G9A A20G, which yeast fitness is on record?
A: 1.07

Q: Which yeast fitness does the source give for U2C U13A G18A A42G here?
A: ≤ 0.5

Q: For U2C U3G G10A A69C, which yeast fitness is on record?
A: ≤ 0.5

Q: With U2C U8G A20G U32G U35A as the variant, how does the yeast fitness read?
A: ≤ 0.5

Q: For U2G A21C A45G, which yeast fitness is on record?
A: 0.54

Q: Which yeast fitness does the source give for U2C G25C A43U here?
A: 0.624

Q: For U2C C29U A37G A57G, which yeast fitness is on record?
A: ≤ 0.5

Q: For U2C U8C C34A A42C G68C, which yeast fitness is on record?
A: ≤ 0.5

Q: Which yeast fitness does the source give for U2C C27A G41A C49A U53C U54C U64C here?
A: ≤ 0.5

Q: For U2C G10C A36C, which yeast fitness is on record?
A: 0.587

Q: For U2G A14G, which yeast fitness is on record?
A: 0.713

Q: Which yeast fitness does the source give for U2C C27G A43U A45U A69U here?
A: ≤ 0.5

Q: Which yeast fitness does the source give for U2G A20U G25C C49G A65C A70U here?
A: ≤ 0.5

Q: With U2C C24U C29U C30A A69U as the variant, how does the yeast fitness read?
A: ≤ 0.5

Q: Which yeast fitness does the source give for U2C G58A here?
A: 0.893

Q: For U2C C49U C62U, which yeast fitness is on record?
A: 0.521

Q: With U2C G10C C24A C31U A36C G48A as the variant, how does the yeast fitness read?
A: ≤ 0.5

Q: Which yeast fitness does the source give for U2C G9C U28C G50C A57C A69U here?
A: ≤ 0.5

Q: Which yeast fitness does the source give for U2C C49G G58A here?
A: ≤ 0.5

Q: With U2C U28A G44U as the variant, how does the yeast fitness read?
A: ≤ 0.5
